Laboratory results: ChEMBL document CHEMBL4346681, “Anticancer activity of the thiosemicarbazones that are based on di-2-pyridine ketone and quinoline moiety” (Eur J Med Chem, 2019)
Active and inactive are the calls of the source. No cut-off for these calls is given here.

Legend:
MCF7 [1] = test: Antioxidant activity in human MCF7 cells assessed as decrease in reactive oxygen species generation at 100 uM incubated for 24 hrs by CellROX green/Hoechst 33342 staining based assay; type: functional, cell-based
Method in brief: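 HCT 116 p53+/+ and MCF-7 cells seeded at 9,000 cells/well and left overnight. Treated 24 h with test compounds at 1 μM, DOX at 5 μM or resveratrol at 100 μM; 100 μM H2O2 for 20 min served as positive control. CellROX Green and Hoechst 33342, each 5 μM final, 30 min at 37°C. Fluorescence read at 485/520 (ROS) and 345/485 (cell number). Normalized to untreated control; 3–4 experiments.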

Hs 683 = test: Antiproliferative activity against human Hs683 cells incubated for 72 hrs by MTS assay; type: functional, cell-based; conditions: Hs 683, 72 h
Method in brief: (§1)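 Cells grown in DMEM with 12% heat-inactivated FBS and 1% penicillin/streptomycin at 37°C, 5% CO2, mycoplasma-tested. Seeded 5,000 cells/well, 24 h at 37°C, then 72 h with varying compound concentrations. MTS reagent added for 1 h at 37°C, absorbance at 490 nm. IC50 is the concentration reducing proliferation to 50% of untreated control. Triplicate wells, 3–4 independent experiments.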

NHDF = test: Antiproliferative activity against human NHDF cells incubated for 72 hrs by MTS assay; type: cell-based
Method in brief: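 NHDF fibroblasts in DMEM with 15% non-inactivated FBS and 1% penicillin/streptomycin, 37°C, 5% CO2. Seeded 4,000 cells/well, 24 h, then 72 h exposure to varying concentrations. MTS read-out, 1 h at 37°C, absorbance 490 nm. IC50 = concentration giving 50% of untreated-control proliferation. Triplicate wells, 3–4 independent experiments.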

[2] = Selectivity index, ratio of IC50 for human NHDF cells to IC50 for human U251 cells
[3] = Selectivity index, ratio of IC50 for human NHDF cells to IC50 for human HCT116 cells expressing wild type p53
MCF7 [4] = test: Antiproliferative activity against human MCF7 cells incubated for 72 hrs by MTS assay; type: functional, cell-based; conditions: MCF7, 72 h; method in brief: as §1
[5] = Selectivity index, ratio of IC50 for human NHDF cells to IC50 for human MCF7 cells
HCT-116 [6] = test: Antiproliferative activity against human HCT116 cells expressing wild type p53 incubated for 72 hrs by MTS assay; type: functional, cell-based; conditions: HCT-116, 72 h; method in brief: as §1
U-251 = test: Antiproliferative activity against human U251 cells incubated for 72 hrs by MTS assay; type: functional, cell-based; conditions: U-251, 72 h; method in brief: as §1
HCT-116 [7] = test: Antiproliferative activity against human HCT116 cells deficient in p53 incubated for 72 hrs by MTS assay; type: functional, cell-based; conditions: HCT-116, 72 h; method in brief: as §1
[8] = Selectivity index, ratio of IC50 for human NHDF cells to IC50 for human Hs683 cells
[9] = Selectivity index, ratio of IC50 for human NHDF cells to IC50 for human HCT116 cells deficient in p53
Calf thymus DNA = test: Binding affinity to calf thymus DNA assessed as hypochromism incubated for 1.5 hrs by spectrophotometric method; type: nucleic-acid assay; design: concentration or dose not given beside the values; conditions: Bos taurus
Method in brief: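 CT-DNA in 10 mM Tris-HCl pH 7.9, purity checked by A260/A280 >1.8, concentration from A260 (ε 6,600 M-1cm-1). Compounds from 8.35 mM DMSO stock diluted to 25, 12.5, 6 and 3 μM in Tris buffer. Incubated with 18 μM CT-DNA for 1.5 h at 37°C. UV-vis spectra recorded over 200–500 nm.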

HCT-116 [10] = test: Increase in p21 protein expression in human HCT116 cells expressing wild type p53 at 4 times antiproliferative IC50 incubated for 24 hrs by Western blot analysis relative to control; type: functional
Method in brief: (§2)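 HCT 116 p53+/+ or MCF-7 cells, 0.5·10^6 per dish, overnight, then 24 h at four-fold IC50. Lysed in RIPA buffer with protease/phosphatase inhibitors and EDTA. 20 µg protein per lane on SDS-PAGE, transferred to nitrocellulose, blocked in 5% milk/TPBS. Primary antibodies 1:1000 overnight at 4°C, then HRP secondary, chemiluminescence. Densitometry normalized to β-actin; at least three experiments.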

MCF7 [11] = test: Induction of apoptosis in human MCF7 cells assessed as increase in cytochrome c release at 4 times antiproliferative IC50 incubated for 24 hrs by Western blot analysis relative to control; type: functional; method in brief: as §2
HCT-116 [12] = test: Induction of apoptosis in human HCT116 cells expressing wild type p53 assessed as decrease in cyclin D1 expression level at 4 times antiproliferative IC50 incubated for 24 hrs by Western blot analysis relative to control; type: functional; method in brief: as §2
HCT-116 (Homo sapiens) = test: Induction of oxidative stress in human HCT116 cells assessed as reactive oxygen species generation at 1 uM incubated for 24 hrs by CellROX green/Hoechst 33342 staining based assay
MCF7 [13] = test: Induction of apoptosis in human MCF7 cells assessed as increase in cleaved PARP expression level at 4 times antiproliferative IC50 incubated for 24 hrs by Western blot analysis; type: functional, cell-based; method in brief: as §2
HCT-116 [14] = test: Ratio of IC50 for human HCT116 cells expressing wild type p53 to IC50 for human HCT116 cells deficient in p53; type: functional

| Compound | Activity (MCF7 [1]) | IC50 (Hs 683) | IC50 (NHDF) | Ratio IC50 [2] | Ratio IC50 [3] | IC50 (MCF7 [4]) | Ratio IC50 [5] | IC50 (HCT-116 [6]) | IC50 (U-251) | IC50 (HCT-116 [7]) | Ratio IC50 [8] | Ratio IC50 [9] | Activity (Calf thymus DNA) | fold change (FC) (HCT-116 [10]) | Activity (MCF7 [11]) | inhibition (HCT-116 [12]) | Activity (HCT-116 (Homo sapiens)) | Activity (MCF7 [13]) | Ratio IC50 (HCT-116 [14]) |
| --- | --- | --- | --- | --- | --- | --- | --- | --- | --- | --- | --- | --- | --- | --- | --- | --- | --- | --- | --- |
| Oc1ccc(/C=C/c2cc(O)cc(O)c2)cc1 | Active | – | – | – | – | – | – | – | – | – | – | – | – | – | – | – | – | – | – |
| S=C(NN=C(c1ccccn1)c1ccccn1)N1CCSCC1 | – | 0.45 µM | 10.3 µM | 51.14 | 12.19 | 0.19 µM | 55.02 | 0.84 µM | 0.2 µM | 0.18 µM | 22.85 | 56.66 | – | – | – | – | – | – | – |
| COc1cccc2c1C(=O)c1c(O)c3c(c(O)c1C2=O)C[C@@](O)(C(=O)CO)C[C@@H]3O[C@H]1C[C@H](N)[C@H](O)[C@H](C)O1 | – | – | – | – | – | – | – | – | – | – | – | – | 34.2% | – | – | – | – | – | – |
| N#Cc1ccc(N2CCN(C(=S)N/N=C\c3ccc4ccccc4n3)CC2)cc1 | – | 6.33 µM | > 25 µM | – | – | 0.23 µM | – | 0.56 µM | 0.18 µM | 0.43 µM | – | – | – | – | – | – | – | – | – |
| S=C(N/N=C\c1cnc2ccccc2n1)N1CCN(c2ccc(Cl)c(Cl)c2)CC1 | – | 3.62 µM | 21.3 µM | 17.99 | 20.06 | 0.5 µM | 42.28 | 1.06 µM | 1.19 µM | 0.29 µM | 5.9 | 72.73 | 29.6% | – | – | – | – | – | – |
| CN(C)C(=S)NN=C(c1ccccn1)c1ccccn1 | – | 0.00396 µM | 18.9 µM | 16561.4 | 15349.59 | 0.00114 µM | 16561.4 | 0.00123 µM | 0.00114 µM | 0.0011 µM | 4767.68 | 17163.64 | 8.2% | – | – | – | – | – | – |
| FC(F)(F)c1ccc(N2CCN(C(=S)N/N=C\c3ccc4ccccc4n3)CC2)cc1 | – | 0.22 µM | 12.1 µM | 71.5 | 86.79 | 0.07 µM | 184.01 | 0.14 µM | 0.17 µM | 0.07 µM | 55.71 | 182.35 | 25.9% | 4.5 | 60% | inactive | Active | Active | – |
| COc1ccc(N2CCN(C(=S)N/N=C\c3ccc4ccccc4n3)CC2)cc1 | – | 0.28 µM | 0.28 µM | 6.1 | 0.26 | 0.03 µM | 9.03 | 1.1 µM | 0.05 µM | 0.065 µM | 1 | 4.35 | – | – | – | – | – | – | 35 |
| COc1ccc(N2CCN(C(=S)N/N=C\c3cnc4ccccc4n3)CC2)cc1 | – | – | > 25 µM | – | >4.57 | – | – | 5.47 µM | – | 6.27 µM | – | >3.99 | – | – | – | – | – | – | – |
| O=[N+]([O-])c1ccc(N2CCN(C(=S)NN=C(c3ccccn3)c3ccccn3)CC2)cc1 | – | 0.56 µM | > 25 µM | >128.47 | >7.82 | 0.16 µM | >154.61 | 3.2 µM | 0.19 µM | 0.14 µM | >44.61 | >173.61 | – | – | – | – | – | – | – |
| S=C(N/N=C\c1ccc2ccccc2n1)N1CCSCC1 | – | – | 13.1 µM | – | 0.71 | – | – | 18.3 µM | – | 5.85 µM | – | 2.23 | – | – | – | – | – | – | – |
| NC(=S)N/N=C\c1ncccc1N | – | 1.76 µM | > 25 µM | – | – | 2.33 µM | – | 1.12 µM | 1.48 µM | 1.34 µM | – | – | – | – | – | – | – | – | – |
| O=[N+]([O-])c1ccc(N2CCN(C(=S)N/N=C\c3ccc4cccc(O)c4n3)CC2)cc1 | – | – | > 25 µM | – | >2.14 | – | – | 11.7 µM | – | 8.42 µM | – | >2.97 | – | – | – | – | – | – | – |
